HCV core dimer = blocks dimerization of HCV core protein | TR-FRET GST/Flag-core106 dimerization, 1536-well | inhibition, % at 5 µM | hit rate 0.33% among 300,000;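 active = inhibition above the mean of all tested compounds plus 3 SD, set per screening campaign, cut at about 45% in these data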
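Assay system: tagged HCV core106 pair (GST and Flag); medium: KF-containing HEPES buffer, pH 7.45, DTT, CHAPS, BSA; also added: Eu donor and XL665 acceptor anti-tag antibodies; dosing: 5 µM single dose; timing: compound-protein-antibody incubation 4 h at 22.5 °C; signal: TR-FRET 671 and 617 nm emission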
PP5 inh = blocks human protein phosphatase 5 activity; hit rate 0.18% among 320,000; inhibition, % at 6.7 µM; purified PP5c, OMFP substrate fluorescence;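 active = inhibition above the campaign's mean inhibition across all tested compounds plus 3 SD, cut at about 9.5% in these data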;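 note: 0% = DMSO only and 100% = 100 µM cantharidin control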
Target sequence (P53041 whole entry, looked up): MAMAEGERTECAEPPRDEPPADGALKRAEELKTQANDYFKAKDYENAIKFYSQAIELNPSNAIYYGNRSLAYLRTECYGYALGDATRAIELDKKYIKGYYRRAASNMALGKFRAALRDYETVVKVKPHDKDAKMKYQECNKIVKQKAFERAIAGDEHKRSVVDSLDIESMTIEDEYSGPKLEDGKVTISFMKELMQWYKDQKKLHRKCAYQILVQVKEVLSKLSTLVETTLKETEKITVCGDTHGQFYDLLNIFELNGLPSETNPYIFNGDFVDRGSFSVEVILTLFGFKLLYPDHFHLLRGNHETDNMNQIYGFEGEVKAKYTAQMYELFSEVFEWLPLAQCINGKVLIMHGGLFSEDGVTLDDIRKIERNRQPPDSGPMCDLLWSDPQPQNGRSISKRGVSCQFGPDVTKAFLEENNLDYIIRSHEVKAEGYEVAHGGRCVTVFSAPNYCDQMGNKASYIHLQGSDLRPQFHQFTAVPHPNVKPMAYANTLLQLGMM
ZTA DNA inh = counter-screen for EBNA-1 inhibitors: inhibitors of Epstein-Barr virus ZTA; P03206; AID 2234; ZTA-DNA binding, fluorescence polarization; inhibition, % at 11 µM; hit rate 0.15% among 320,000; in the data active = inhibition above about 33%
PP1 inh = PP1-alpha (human) inhibition in PP5 counter-screen | P62136 | purified PP1alpha, OMFP fluorescence | inhibition, % at 6.7 µM | hit rate 0.9% among 320,000 | AID 2235;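 active = inhibition above the mean inhibition of all tested compounds plus 3 SD, computed separately for each screening campaign, cut at about 15% in these data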
EBNA-1 inh = blocks EBNA-1 binding to DNA. EBNA-1 DNA binding, fluorescence polarization. hit rate 0.34% among 300,000. inhibition, % at 14.8 µM; in the data active = inhibition above about 28%
PP1 inh confirm = human PP1 phosphatase inhibition, confirmation; hit rate 52% among 1,900; purified PP1alpha, OMFP substrate fluorescence; inhibition, % at 6.7 µM; shares compounds with PP1 inh;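 active = mean PP1 inhibition above a set limit taken from the earlier primary screen, cut at about 15% in these data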
PP5 inh counter = counter-screen for PP1 inhibitors: human PP5 phosphatase inhibition; shares compounds with PP1 inh; hit rate 4% among 1,900; purified PP5c, OMFP fluorescence; inhibition, % at 6.7 µM;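 active = mean PP5 inhibition over triplicate wells above about 9.5% taken from the earlier PP1 screen, limit read from the data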
The depositor's hits bear a star; . = no result shown. Shown are actives, neighbours in structure and some others; about 1.7% of the full set was active somewhere.

SMILES	HCV core dimer	PP5 inh	ZTA DNA inh	PP1 inh	EBNA-1 inh	PP1 inh confirm	PP5 inh counter
CC(C)Cn1c(N)c(C(=O)COC(=O)/C=C/c2ccccc2)c(=O)n(C)c1=O	3	3	1	37*	-13	0	-1
O=C(Nc1nnc(C2=COCCO2)o1)c1ccc(Cc2ccccc2)cc1	4	0	4	22*	0	20*	-1
COc1ccc(Cl)cc1NC(=O)c1nnn(CC(=O)Nc2ccc3c(c2)OCO3)c1N	34	2	-7	25*	-4	26*	-5
Cc1ccc(Cn2nc(C)c(NC(=O)c3cc(-c4ccc5c(c4)OCO5)on3)c2C)cc1	2	2	4	24*	16	37*	-4
CC(NC(=O)C1CCN(S(=O)(=O)c2ccc(Br)s2)CC1)c1ccccc1 (stereo not given)	-1	3	-6	0	-10	.	.
Cc1ccccc1OCCOC(=O)c1ccc(S(=O)(=O)N2CCCC2)cc1	.	0	-6	9	.	.	.
Cc1nn(CCc2nn[nH]n2)c2nc(-c3ccc(C4CCCCC4)cc3)cc(C(F)(F)F)c12	25	5	20	18*	4	26*	3
COc1ccc(C(CNC(=O)c2ccc(-c3ccccc3)cc2)N(C)C)cc1OC (stereo not given)	-2	2	-8	43*	-7	-2	1
CCOC(=O)C1=C(C(F)(F)F)Nc2ncnn2C1c1ccc(OC)cc1OC (stereo not given)	-3	0	0	-3	-1	.	.
O=C(Cc1cccc2ccccc12)N/N=C/c1ccc2cccc(O)c2n1	2	2	3	25*	0	21*	0
C=CCN1C(=O)C(CC(=O)NCC)SC1=Nc1ccccc1CC (stereo not given)	-11	0	6	1	-10	.	.
O=c1[nH]n2c(=O)c3c([nH]c2c1N=Nc1cccc(C(F)(F)F)c1)CCCC3	-1	1	22	26*	27	24*	0
O=C(NCCO)Nc1ccc2nsnc2c1	0	0	13	-2	2	.	.
Cc1cc2oc3ccc(NCCCn4ccnc4)cc3c(=O)c2cc1C	-19	2	28	25*	2	5	-2
CC(C)(C)C1CCC(=NNC(=O)c2ccco2)CC1 (stereo not given)	0	0	-2	-4	0	.	.
CC1CCCN(S(=O)(=O)c2ccc(C(=O)Nc3nnc(C4=COCCO4)o3)cc2)C1 (stereo not given)	-12	4	-17	19*	-2	1	-4
COc1ccc(C2C(C(C)=O)=C(O)C(=O)N2CCCn2ccnc2)cc1OC (stereo not given)	1	1	8	-3	0	.	.
COc1ccc(NC(=O)COc2ccccc2C)cc1S(=O)(=O)N1CCCCC1	3	4	3	-4	-6	.	.
O=C(COc1ccc(/C=N/NC(=O)c2ccccc2Br)cc1)Nc1ccccc1	-6	2	-1	4	-3	.	.
CN1CCN(S(=O)(=O)c2cccc(C(=O)Nc3nc(-c4ccccc4)cs3)c2)CC1	6	1	-1	-1	1	.	.
CC(C)c1ccc2nc(SCC(=O)NCC3CCCO3)c(C#N)cc2c1 (stereo not given)	2	3	13	3	2	.	.
CC(=O)c1ccc(OCCCC(=O)Nc2ccc(S(=O)(=O)N3CCOCC3)cc2)cc1	-3	1	14	-2	-2	.	.
Cc1ccc(CNC(=O)CCCCCNC(=O)N2CCn3c2nc2ccccc23)cc1	-4	-2	-14	-1	-4	.	.
O=S(=O)(NCC(c1cccs1)N1CCc2ccccc2C1)c1ccccc1 (stereo not given)	4	4	4	1	3	.	.
CN(Cc1ccccc1)S(=O)(=O)c1ccc(C(=O)Nc2nnc(C3CC3)o2)cc1	6	2	-1	36*	10	31*	0
CN(C)CC(CCCCC(CN(C)C)C(=O)c1ccccc1)C(=O)c1ccccc1 (stereo not given)	0	2	-4	-4	6	.	.
O=C(CCC(=O)Nc1ccc(F)cc1)N/N=C/c1ccc(Br)cc1	6	2	11	3	21	.	.
COc1ccc2nc(NC(=O)c3cccc(-c4cc5ccccc5oc4=O)c3)sc2c1	23	-1	14	23*	44*	26*	-3
O=C(NC1CC1)C1CCN(C2CCN(C(=O)CC3=CCCCC3)CC2)CC1	-4	0	3	-3	10	.	.

Screening results (PubChem)
